{
  "source": "ChEMBL document CHEMBL4834471",
  "about": "(J Med Chem, 2021)",
  "key": {"Keratinocyte [1]": {"test_system": "Keratinocyte", "assay": "Antiinflammatory activity in cytokine cocktail-induced reconstructed human epidermis model assessed as decrease in pH at 5 to 25 uM after 4 days", "assay_type": "functional, cell-based", "settings": "dose 5-25 µM, time 4.0 day", "outline": "(§1)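 Reconstructed human epidermis exposed to compound and stressed with a cytokine cocktail for 4 days. Readouts: IL-8 in growth medium, H&E morphology, transepidermal water loss, stratum corneum permeability to Lucifer yellow with DAPI nuclear stain, and surface pH. n = 2–3 independent experiments.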"}, "Keratinocyte [2]": {"test_system": "Keratinocyte", "assay": "Cytotoxicity against human Keratinocytes assessed as reduction in cell viability at 10 to 100 uM after 24 hrs by MTT assay", "assay_type": "cell-based", "settings": "dose 10-100 µM"}, "Mus musculus [3]": {"test_system": "Mus musculus", "assay": "Antiinflammatory activity against ovalbumin-induced airway hyperreactivity in BALB/c mouse assessed as reduction in LTB4 and isomers level in lung tissue at 10 mg/kg, po pretreated with compound for 60 mins prior to ovalbumin stimulation on day 0 and 7 and […] by UPLC-MS/MS analysis", "assay_type": "functional, organism-based", "outline": "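Mice gavaged with 10 mg/kg 60 min before ovalbumin sensitization on days 0 and 7. Lung tissue taken on […] and LTB4 plus its isomers quantified as pg/mg lung tissue; n = 5 mice; two-tailed unpaired t-test of log data.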"}, "[4]": {"target": "T1, Prostaglandin E synthase (Homo sapiens) (UniProt O14684)", "T1 sequence (whole entry)": "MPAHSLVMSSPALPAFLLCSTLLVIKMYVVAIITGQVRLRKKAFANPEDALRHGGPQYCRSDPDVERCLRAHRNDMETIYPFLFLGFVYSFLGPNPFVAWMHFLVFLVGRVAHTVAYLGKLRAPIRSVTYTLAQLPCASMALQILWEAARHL", "assay": "Inhibition of mPEGS1 in pathogenic Escherichia coli-stimulated human macrophages M1 at 1 uM by UPLC-MS/MS analysis", "settings": "Macrophage", "outline": "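M1 macrophages obtained by GM-CSF differentiation for 6 days, then LPS/IFN-γ polarization for 48 h. Treated with compound at 1 μM and stimulated with pathogenic E. coli; lipid mediator network profiled by metabololipidomics against vehicle.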"}, "Mus musculus [5]": {"test_system": "Mus musculus", "assay": "Antiinflammatory activity in zymosan-induced CD-1 mouse peritonitis model assessed as reduction in LTC4 level at 10 mg/kg, ip preincubated with compound for 30 mins followed by zymosan addition and measured after 30 mins by ELISA", "assay_type": "functional, organism-based", "settings": "time 60.0 min", "outline": "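Compound 10 mg/kg i.p. in zymosan-induced peritonitis; mice killed 30 min after zymosan injection; exudate LTC4 measured by ELISA; statistics by two-tailed unpaired t-test of log data.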"}, "[6]": {"target": "T1, Prostaglandin E synthase (Homo sapiens)", "assay": "Inhibition of mPGES-1 activity in IL-1beta treated human A549 cells assessed as reduction in PGE2 formation at 10 uM using PGH2 as substrate preincubated for 15 mins followed by substrate addition and measured after 1 min", "assay_type": "cell-based", "settings": "time 16.0 min"}, "[7]": {"target": "Prostaglandin G/H synthase 1 (Homo sapiens) (UniProt P23219)", "sequence (P23219 whole entry)": "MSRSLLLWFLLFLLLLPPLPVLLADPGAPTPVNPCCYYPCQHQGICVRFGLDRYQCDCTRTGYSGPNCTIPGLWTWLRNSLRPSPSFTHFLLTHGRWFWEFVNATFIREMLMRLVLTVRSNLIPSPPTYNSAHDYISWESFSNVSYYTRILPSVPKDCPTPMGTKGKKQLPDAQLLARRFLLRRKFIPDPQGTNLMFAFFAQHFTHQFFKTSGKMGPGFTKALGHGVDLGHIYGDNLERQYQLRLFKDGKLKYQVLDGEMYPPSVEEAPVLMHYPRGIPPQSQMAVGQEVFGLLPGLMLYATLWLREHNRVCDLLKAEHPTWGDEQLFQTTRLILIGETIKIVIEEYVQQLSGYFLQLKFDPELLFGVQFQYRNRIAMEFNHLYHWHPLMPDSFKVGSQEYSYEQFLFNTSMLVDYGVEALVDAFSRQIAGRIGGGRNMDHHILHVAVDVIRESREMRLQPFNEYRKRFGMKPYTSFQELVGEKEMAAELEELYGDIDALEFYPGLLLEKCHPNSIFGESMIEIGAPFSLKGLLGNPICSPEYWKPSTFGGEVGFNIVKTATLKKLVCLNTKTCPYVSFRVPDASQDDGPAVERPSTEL", "assay": "Inhibition of COX-1 in human platelets assessed as reduction in 12-HHT formation at 10 uM using arachidonic acid as substrate preincubated for 5 mins followed by substrate addition and measured after 5 mins by RPL-HPLC method", "assay_type": "tissue-based", "settings": "Platelet, time 10.0 min"}, "Keratinocyte [8]": {"test_system": "Keratinocyte", "assay": "Antiinflammatory activity in cytokine cocktail-induced reconstructed human epidermis model assessed as improved skin barrier functions at 5 to 25 uM after 4 days", "assay_type": "functional, cell-based", "settings": "dose 5-25 µM, time 4.0 day", "outline": "as §1"}, "[9]": {"target": "T2, Polyunsaturated fatty acid lipoxygenase ALOX15 (Homo sapiens) (UniProt P16050)", "T2 sequence (whole entry)": "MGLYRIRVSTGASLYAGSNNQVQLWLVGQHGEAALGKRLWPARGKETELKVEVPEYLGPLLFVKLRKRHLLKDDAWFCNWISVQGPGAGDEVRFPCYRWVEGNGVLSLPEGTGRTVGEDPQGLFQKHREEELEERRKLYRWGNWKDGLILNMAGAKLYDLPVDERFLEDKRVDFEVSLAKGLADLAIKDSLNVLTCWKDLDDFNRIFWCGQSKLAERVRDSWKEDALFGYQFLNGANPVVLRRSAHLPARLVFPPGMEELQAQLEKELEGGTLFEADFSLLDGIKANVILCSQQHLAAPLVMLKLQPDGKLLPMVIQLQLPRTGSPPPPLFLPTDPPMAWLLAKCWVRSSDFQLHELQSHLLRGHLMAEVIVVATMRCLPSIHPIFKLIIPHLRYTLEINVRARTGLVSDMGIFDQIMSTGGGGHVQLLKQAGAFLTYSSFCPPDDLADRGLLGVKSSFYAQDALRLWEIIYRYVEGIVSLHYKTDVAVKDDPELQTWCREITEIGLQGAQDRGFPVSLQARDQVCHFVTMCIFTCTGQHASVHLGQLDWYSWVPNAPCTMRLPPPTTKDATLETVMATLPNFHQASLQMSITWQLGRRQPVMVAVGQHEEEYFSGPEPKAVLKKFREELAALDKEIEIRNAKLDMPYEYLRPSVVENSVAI", "assay": "Inhibition of 15-LOX in human PMNL assessed as reduction in 15-LOX product formation at 10 uM treated with AA and A23187 by RP-HPLC method", "assay_type": "tissue-based"}, "[10]": {"target": "T3, Prostaglandin G/H synthase 2 (Homo sapiens) (UniProt P35354)", "T3 sequence (whole entry)": "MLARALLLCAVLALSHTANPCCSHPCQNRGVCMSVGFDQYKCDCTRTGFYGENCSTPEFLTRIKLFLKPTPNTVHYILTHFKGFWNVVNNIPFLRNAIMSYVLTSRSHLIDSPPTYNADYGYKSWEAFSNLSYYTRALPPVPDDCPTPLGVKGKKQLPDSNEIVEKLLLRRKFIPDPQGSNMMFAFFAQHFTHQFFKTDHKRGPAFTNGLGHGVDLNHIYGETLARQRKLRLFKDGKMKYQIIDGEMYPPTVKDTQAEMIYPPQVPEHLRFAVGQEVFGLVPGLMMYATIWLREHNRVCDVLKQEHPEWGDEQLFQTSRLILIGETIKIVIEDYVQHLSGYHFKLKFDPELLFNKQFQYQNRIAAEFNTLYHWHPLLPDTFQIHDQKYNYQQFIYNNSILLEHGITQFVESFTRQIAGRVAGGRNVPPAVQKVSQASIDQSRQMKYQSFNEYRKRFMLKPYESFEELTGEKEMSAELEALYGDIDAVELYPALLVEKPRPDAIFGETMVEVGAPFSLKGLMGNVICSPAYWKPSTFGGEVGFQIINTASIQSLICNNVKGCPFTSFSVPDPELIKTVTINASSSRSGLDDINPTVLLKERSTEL", "assay": "Inhibition of recombinant human COX-2 assessed as reduction in 12-HHT formation at 10 uM using arachidonic acid as substrate preincubated for 6 mins followed by substrate addition by RPL-HPLC method"}, "Mus musculus [11]": {"test_system": "Mus musculus", "assay": "Antiinflammatory activity BALB/c mouse assessed as inhibition of carbachol-induced bronchial reactivity at 10 mg/kg, po administered on day 0 and 7 and measured upto 21 days", "assay_type": "functional, organism-based", "settings": "time day <=21"}, "Keratinocyte [12]": {"test_system": "Keratinocyte", "assay": "Antiinflammatory activity in cytokine cocktail-induced reconstructed human epidermis model assessed as reduction in IL-8 level at 5 to 25 uM after 4 days by ELISA", "assay_type": "functional, cell-based", "settings": "dose 5-25 µM, time 4.0 day", "outline": "as §1"}, "[13]": {"assay": "Drug concentration in peritoneal exudate of CD-1 mouse at 30 mg/kg, po after 30 mins", "assay_type": "ADME, organism-based, Peritoneal fluid", "settings": "read-out: Ct", "outline": "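Oral dosing at 30 mg/kg in zymosan peritonitis; mice killed 30 min after zymosan injection. Compound concentrations measured in plasma and in peritoneal exudate.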"}},
  "note": "Calls of active or inactive are those of the source. The calls are words filed in the database; no cut-off is given here.",
  "data": [
    {"smiles": "C/C(=C\\CC/C(C)=C/CC[C@]1(C)CCc2c(C)c(O)c(C)c(C)c2O1)CCC=C(CO)CO", "values": [
      {"measurement": "Activity", "setting": "Keratinocyte [1]", "value": "Active"},
      {"measurement": "Activity", "setting": "Keratinocyte [2]", "value": "Non-Toxic"},
      {"measurement": "Activity", "setting": "Mus musculus [3]", "value": "Active"},
      {"measurement": "inhibition", "setting": "[4]", "value": "inactive"},
      {"measurement": "Activity", "setting": "Mus musculus [5]", "value": "Active"},
      {"measurement": "inhibition", "setting": "[6]", "value": "Active"},
      {"measurement": "inhibition", "setting": "[7]", "value": "inactive"},
      {"measurement": "Activity", "setting": "Keratinocyte [8]", "value": "Active"},
      {"measurement": "inhibition", "setting": "[9]", "value": "inactive"},
      {"measurement": "inhibition", "setting": "[10]", "value": "inactive"},
      {"measurement": "Activity", "setting": "Mus musculus [11]", "value": "Active"},
      {"measurement": "Activity", "setting": "Keratinocyte [12]", "value": "Active"},
      {"measurement": "concentration at 0.5 h", "setting": "[13]", "value": 0.5, "unit": "nM"}
    ]}
  ]
}
